# Assays:
# [1] = test system: Mycobacterium tuberculosis; assay: Antimycobacterial activity against Mycobacterium bovis BCG assessed as clolony forming unit at 125 ug/ml after 21 days; type: functional, variant bovis BCG
# Outline: (§1)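 M. bovis BCG exposed to agent, with or without sucrose or 2.5% dextran, in log-phase and stationary-phase cultures. Bactericidal activity read as viable count (log CFU/ml) at day 7 and day 21. Values given as means ± SD.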
# [2] = test system: Mycobacterium tuberculosis; assay: Antimycobacterial activity against Mycobacterium bovis BCG assessed as clolony forming unit at 125 ug/ml after 21 days in presence of destrin; type: functional, variant bovis BCG; outline: as §1
# [3] = test system: Mycobacterium tuberculosis; assay: Antimycobacterial activity against Mycobacterium bovis BCG assessed as clolony forming unit at 125 ug/ml after 7 days in presence of sucrose; type: functional, variant bovis BCG; outline: as §1
# [4] = test system: Mycobacterium tuberculosis; assay: Antimycobacterial activity against Mycobacterium bovis BCG carrying pMV261::ethR; type: functional; settings: Mycobacterium tuberculosis variant bovis BCG
# Outline: (§2)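 MIC by agar method on 7H11 supplemented with OADC. M. bovis BCG carried empty pMV261, or pMV261 overexpressing EthA or EthR from the constitutive hsp60 promoter. Results reported as MIC ranges in µg/ml.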
# [5] = test system: Mycobacterium tuberculosis; assay: Antimycobacterial activity against Mycobacterium bovis BCG carrying pMV261; type: functional; settings: Mycobacterium tuberculosis variant bovis BCG; outline: as §2
# [6] = test system: Mycobacterium tuberculosis; assay: Antimycobacterial activity against Mycobacterium bovis BCG assessed as clolony forming unit at 125 ug/ml after 7 days; type: functional, variant bovis BCG; outline: as §1
# [7] = test system: Mycobacterium tuberculosis; assay: Antimycobacterial activity against Mycobacterium bovis BCG assessed as clolony forming unit at 125 ug/ml after 7 days in presence of dextrin; type: functional, variant bovis BCG; outline: as §1
# [8] = test system: Mycobacterium tuberculosis; assay: Antimycobacterial activity against Mycobacterium bovis BCG assessed as clolony forming unit at 125 ug/ml after 21 days in presence of sucrose; type: functional, variant bovis BCG; outline: as §1
# [9] = test system: Mycobacterium tuberculosis; assay: Antimycobacterial activity against Mycobacterium bovis BCG carrying pMV261::ethA; type: functional; settings: Mycobacterium tuberculosis variant bovis BCG; outline: as §2
# [10] = test system: Mycobacterium tuberculosis; assay: Antimycobacterial activity against Mycobacterium bovis BCG assessed as clolony forming unit at 313 ug/ml after 21 days in presence of destrin; type: functional, variant bovis BCG; outline: as §1
# [11] = test system: Mycobacterium tuberculosis; assay: Antimycobacterial activity against Mycobacterium bovis BCG assessed as clolony forming unit at 313 ug/ml after 7 days in presence of dextrin; type: functional, variant bovis BCG; outline: as §1
# [12] = test system: Mycobacterium tuberculosis; assay: Antimycobacterial activity against Mycobacterium bovis BCG assessed as clolony forming unit at 313 ug/ml after 7 days in presence of sucrose; type: functional, variant bovis BCG; outline: as §1
# [13] = test system: Mycobacterium tuberculosis; assay: Antimycobacterial activity against Mycobacterium bovis BCG assessed as clolony forming unit at 313 ug/ml after 21 days in presence of sucrose; type: functional, variant bovis BCG; outline: as §1
# [14] = test system: Mycobacterium tuberculosis; assay: Antimycobacterial activity against Mycobacterium bovis BCG assessed as clolony forming unit at 313 ug/ml after 7 days; type: functional, variant bovis BCG; outline: as §1
# [15] = test system: Mycobacterium tuberculosis; assay: Antimycobacterial activity against Mycobacterium bovis BCG assessed as clolony forming unit at 313 ug/ml after 21 days; type: functional, variant bovis BCG; outline: as §1
# [16] = test system: Mycobacterium tuberculosis; assay: Antimycobacterial activity against Mycobacterium bovis BCG assessed as clolony forming unit at 4 ug/ml after 21 days; type: functional, variant bovis BCG; outline: as §1
# [17] = test system: Mycobacterium tuberculosis; assay: Antimycobacterial activity against Mycobacterium bovis BCG assessed as clolony forming unit at 4 ug/ml after 21 days in presence of destrin; type: functional, variant bovis BCG; outline: as §1
# [18] = test system: Mycobacterium tuberculosis; assay: Antimycobacterial activity against Mycobacterium bovis BCG assessed as clolony forming unit at 4 ug/ml after 7 days in presence of dextrin; type: functional, variant bovis BCG; outline: as §1
# [19] = test system: Mycobacterium tuberculosis; assay: Antimycobacterial activity against Mycobacterium bovis BCG assessed as clolony forming unit at 4 ug/ml after 7 days in presence of sucrose; type: functional, variant bovis BCG; outline: as §1
# [20] = test system: Mycobacterium tuberculosis; assay: Antimycobacterial activity against Mycobacterium bovis BCG assessed as clolony forming unit at 4 ug/ml after 7 days; type: functional, variant bovis BCG; outline: as §1
# [21] = test system: Mycobacterium tuberculosis; assay: Antimycobacterial activity against Mycobacterium bovis BCG assessed as clolony forming unit at 4 ug/ml after 21 days in presence of sucrose; type: functional, variant bovis BCG; outline: as §1
smiles,measurement,setting,value
CC(=O)N[C@@H]1[C@@H](O)[C@H](O)[C@@H](CO)O[C@H]1SC(=S)N1CCCC1,log10CFU/ml,[1],4.43
same,log10CFU/ml,[2],5.79
same,log10CFU/ml,[3],6.25
same,MIC,[4],1 µg/mL
same,MIC,[5],1 µg/mL
same,log10CFU/ml,[6],4.55
same,log10CFU/ml,[7],6.07
same,log10CFU/ml,[8],5.76
same,MIC,[9],1 µg/mL
CC(=O)N[C@@H]1[C@@H](O)[C@H](O)[C@@H](CO)O[C@H]1SC(=S)N(C)C,log10CFU/ml,[10],5.91
same,log10CFU/ml,[11],6.44
same,log10CFU/ml,[12],6.41
same,log10CFU/ml,[13],5.78
same,log10CFU/ml,[14],5.91
same,MIC,[4],10 µg/mL
same,MIC,[5],10 µg/mL
same,log10CFU/ml,[15],5.2
same,MIC,[9],10 µg/mL
CCc1cc(C(N)=S)ccn1 [ETHIONAMIDE],MIC,[4],10 µg/mL
same,MIC,[5],1 µg/mL
same,MIC,[9],0.5 µg/mL
"N.S=C(S)N1CCCC1 [PYRROLIDINE DITHIOCARBAMIC ACID, AMMONIUM SALT]",log10CFU/ml,[16],4.41
same,log10CFU/ml,[17],5.56
same,log10CFU/ml,[18],6.93
same,log10CFU/ml,[19],6.05
same,log10CFU/ml,[20],4.65
same,MIC,[4],0.25 µg/mL
same,log10CFU/ml,[21],5.56
same,MIC,[5],0.5 µg/mL
same,MIC,[9],0.5 µg/mL

# — ChEMBL document CHEMBL1667806, “Synthesis and evaluation of anti-tubercular activity of new dithiocarbamate sugar derivatives” (2011)
